Columns and labels:
CYP2C8 = CYP2C8 (Homo sapiens, UniProt P10632); experiment: Cytochrome P450 phenotyping; assay type: in vitro ADME; conditions: recombinant human CYP2C8; with NADPH; 60 minutes; n = 1
Procedure, shortened: (§1)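 Recombinant human CYPs prepared at CYP1A2 200 nM, CYP2B6/2C8 250 nM, CYP2C9 100 nM, CYP2D6 50 nM. Test compound added as 2 μM DMSO dosing solution on ice. Plate prewarmed, then 8 mM NADPH solution or blank buffer added. Incubation 60 min (1A2, 2B6, 2C8) or 30 min (2C9, 2D6). Stopped with acetonitrile plus internal standard; supernatant by LC-MS/MS; n = 1.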

CYP2D6 = CYP2D6 (Homo sapiens, UniProt P10635); experiment: Cytochrome P450 phenotyping; assay type: in vitro ADME; conditions: recombinant human CYP2D6; with NADPH; 30 minutes; n = 1
Sequence of CYP2D6 (P10635 whole entry): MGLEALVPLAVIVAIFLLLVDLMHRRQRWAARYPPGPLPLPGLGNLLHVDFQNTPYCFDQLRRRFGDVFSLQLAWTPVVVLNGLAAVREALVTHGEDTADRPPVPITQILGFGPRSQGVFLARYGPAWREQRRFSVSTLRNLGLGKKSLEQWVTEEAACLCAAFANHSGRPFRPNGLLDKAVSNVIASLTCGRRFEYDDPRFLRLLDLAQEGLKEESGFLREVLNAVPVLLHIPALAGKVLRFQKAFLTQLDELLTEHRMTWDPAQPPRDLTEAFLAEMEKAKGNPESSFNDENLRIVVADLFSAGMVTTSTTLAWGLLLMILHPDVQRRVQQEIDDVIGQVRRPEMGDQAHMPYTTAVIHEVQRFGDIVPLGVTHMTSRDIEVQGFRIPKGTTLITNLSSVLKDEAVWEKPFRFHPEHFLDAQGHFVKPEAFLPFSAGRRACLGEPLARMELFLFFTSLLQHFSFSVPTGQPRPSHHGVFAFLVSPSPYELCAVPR
Procedure, shortened: as §1

CYP2C9 = CYP2C9 (Homo sapiens, UniProt P11712); experiment: Cytochrome P450 phenotyping; assay type: in vitro ADME; conditions: recombinant human CYP2C9; with NADPH; 30 minutes; n = 1
Sequence of CYP2C9 (P11712 whole entry): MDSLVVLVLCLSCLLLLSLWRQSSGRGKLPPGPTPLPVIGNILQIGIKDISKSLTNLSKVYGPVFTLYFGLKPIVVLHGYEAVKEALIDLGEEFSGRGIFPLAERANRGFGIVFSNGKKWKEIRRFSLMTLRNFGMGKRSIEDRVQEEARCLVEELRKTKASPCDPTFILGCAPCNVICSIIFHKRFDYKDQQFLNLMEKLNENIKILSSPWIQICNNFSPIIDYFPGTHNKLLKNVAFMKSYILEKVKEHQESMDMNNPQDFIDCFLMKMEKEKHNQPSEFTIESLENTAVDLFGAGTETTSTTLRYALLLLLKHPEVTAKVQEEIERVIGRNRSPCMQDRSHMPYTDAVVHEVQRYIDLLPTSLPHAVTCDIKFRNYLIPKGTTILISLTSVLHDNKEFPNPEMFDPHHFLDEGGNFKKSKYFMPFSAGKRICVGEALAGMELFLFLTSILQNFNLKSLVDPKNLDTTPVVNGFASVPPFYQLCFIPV
Procedure, shortened: as §1

IFN-γ = experiment: Human whole blood potency, blockade of IFN-γ; assay type: cell-based; conditions: unpublished data
IL-4 = experiment: Human whole blood potency, blockade of IL-4; assay type: cell-based; conditions: unpublished data
CYP1A2 = CYP1A2 (Homo sapiens, UniProt P05177); experiment: Cytochrome P450 phenotyping; assay type: in vitro ADME; conditions: recombinant human CYP1A2; with NADPH; 60 minutes; n = 1
Sequence of CYP1A2 (P05177 whole entry): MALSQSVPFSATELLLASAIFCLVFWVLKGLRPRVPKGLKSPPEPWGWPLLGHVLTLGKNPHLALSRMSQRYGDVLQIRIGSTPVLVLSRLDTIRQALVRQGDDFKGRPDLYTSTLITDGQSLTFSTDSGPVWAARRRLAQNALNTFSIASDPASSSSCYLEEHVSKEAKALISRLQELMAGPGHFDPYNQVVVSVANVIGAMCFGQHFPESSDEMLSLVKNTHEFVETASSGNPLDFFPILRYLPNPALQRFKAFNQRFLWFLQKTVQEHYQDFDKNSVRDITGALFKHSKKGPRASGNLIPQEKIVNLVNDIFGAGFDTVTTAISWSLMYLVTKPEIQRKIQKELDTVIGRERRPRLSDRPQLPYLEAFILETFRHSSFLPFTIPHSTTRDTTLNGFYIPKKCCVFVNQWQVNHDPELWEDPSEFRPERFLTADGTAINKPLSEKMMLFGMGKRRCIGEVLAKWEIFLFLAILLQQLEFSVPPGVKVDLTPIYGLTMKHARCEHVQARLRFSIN
Procedure, shortened: as §1

CYP3A4 = CYP3A4 (Homo sapiens, UniProt P08684); experiment: Cytochrome P450 phenotyping; assay type: in vitro ADME; conditions: recombinant human CYP3A4; with NADPH; 30 minutes; n = 1
Sequence of CYP3A4 (P08684 whole entry): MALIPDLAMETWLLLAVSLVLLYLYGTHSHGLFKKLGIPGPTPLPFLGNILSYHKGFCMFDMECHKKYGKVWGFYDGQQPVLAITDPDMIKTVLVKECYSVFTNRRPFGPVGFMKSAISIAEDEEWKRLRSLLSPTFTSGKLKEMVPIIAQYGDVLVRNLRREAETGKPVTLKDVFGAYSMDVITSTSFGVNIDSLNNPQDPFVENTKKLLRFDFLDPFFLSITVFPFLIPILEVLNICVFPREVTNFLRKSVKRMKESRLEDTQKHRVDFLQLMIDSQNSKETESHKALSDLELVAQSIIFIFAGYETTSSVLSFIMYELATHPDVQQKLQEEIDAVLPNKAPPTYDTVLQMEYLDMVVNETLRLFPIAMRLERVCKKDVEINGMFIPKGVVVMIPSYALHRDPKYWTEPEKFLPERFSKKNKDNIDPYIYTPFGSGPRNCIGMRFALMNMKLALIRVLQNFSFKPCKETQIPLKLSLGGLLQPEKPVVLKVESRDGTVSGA
Procedure, shortened: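 Recombinant human CYP3A4 was prepared at 100 nM, and a 2 μM dosing solution of test compound in DMSO was added on ice. After prewarming, 8 mM NADPH solution or blank buffer was added for 30 minutes. Acetonitrile with internal standard stopped the reaction. The plate was shaken and centrifuged, and the supernatant was analysed by LC-MS/MS; n = 1.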

Sequence of CYP2C8 (P10632 whole entry): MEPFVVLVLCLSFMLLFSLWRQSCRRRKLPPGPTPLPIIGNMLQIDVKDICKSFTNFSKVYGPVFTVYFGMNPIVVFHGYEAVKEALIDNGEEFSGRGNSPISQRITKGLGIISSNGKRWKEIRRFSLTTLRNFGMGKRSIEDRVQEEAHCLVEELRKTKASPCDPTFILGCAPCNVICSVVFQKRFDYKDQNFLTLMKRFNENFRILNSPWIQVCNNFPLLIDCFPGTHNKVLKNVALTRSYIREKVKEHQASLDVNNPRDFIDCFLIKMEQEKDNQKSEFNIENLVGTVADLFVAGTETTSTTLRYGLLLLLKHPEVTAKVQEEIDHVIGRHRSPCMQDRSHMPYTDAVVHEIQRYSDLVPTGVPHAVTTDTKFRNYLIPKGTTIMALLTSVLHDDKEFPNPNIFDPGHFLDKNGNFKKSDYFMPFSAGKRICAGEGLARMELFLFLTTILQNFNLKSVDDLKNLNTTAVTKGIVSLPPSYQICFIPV

CC(=O)O[C@H]1C(=O)[C@@]2(C)[C@H]([C@H](OC(=O)c3ccccc3)[C@]3(O)C[C@H](OC(=O)[C@H](O)[C@@H](NC(=O)c4ccccc4)c4ccccc4)C(C)=C1C3(C)C)[C@]1(OC(C)=O)CO[C@@H]1C[C@@H]2O [paclitaxel, reference compound]
Percentage Remaining (CYP2C8): 0.852%

CCc1cccc2cc(C(O)CNC(C)(C)C)oc12 (stereo not shown) [bufuralol]
Percentage Remaining (CYP2D6): 2.48%

O=C(O)Cc1ccccc1Nc1c(Cl)cccc1Cl [diclofenac]
Percentage Remaining (CYP2C9): 2.83%

N#CC[C@H](C1CCCC1)n1cc(-c2ncnc3[nH]ccc23)cn1 [ruxolitinib]
level required for blockade of IFN-γ (human whole blood potency) (IFN-γ): 305 nM
level required for blockade of IL-4 (human whole blood potency) (IL-4): 564 nM

CCOc1ccc(NC(C)=O)cc1 [phenacetin, reference compound]
Percentage Remaining (CYP1A2): 15.1%

Cc1ncc2n1-c1ccc(Cl)cc1C(c1ccccc1F)=NC2 [midazolam, reference compound]
Percentage Remaining (CYP3A4): 0.252%
